The source of these data is ChEMBL document CHEMBL1909510, “Synthesis and evaluation of cytotoxic effects of hanultarin and its derivatives” (Bioorg Med Chem Lett, 2011).

The pIC50 is the negative decadic logarithm of the IC50, by convention in mol/L. Lower therefore signals a large IC50.

Structures are written as SMILES. pIC50: −log10 of the molar value. The source made the active and inactive calls. No cut-off for these calls is given here.

Holding throughout (assay type): functional, cell-based
For one experiment, the system named is SK-MEL-2. The experiment can be described thus: Cytotoxicity against human SK-MEL-2 cells after 48 hrs by sulforhodamine B assay. The following applies: SK-MEL-2, 48 h. The method in brief:
(§1)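 SRB assay, done in triplicate on each cell line across 1.56–50 µg/mL; IC50 determined per cell line. Lines are A549 (human lung cancer), B16F10 (mouse melanoma), HCT-15 (human colon), SKOV3 (human ovary) and SKMel2 (human skin).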
Background: The SRB assay estimates cell density from bound dye.

In a further experiment the test system is B16-F10. The experiment can be described thus: Cytotoxicity against mouse B16F10 cells after 48 hrs by sulforhodamine B assay. The note with it: B16-F10, 48 h. The method in brief: as §1
The subject of a further experiment is SK-OV-3. The experiment can be described thus: Cytotoxicity against human SKOV3 cells after 48 hrs by sulforhodamine B assay. The note with it: SK-OV-3, 48 h. The procedure, abridged:
as §1

Experiment [1] has as its system A549. As to the kind of experiment: Cytotoxicity against human A549 cells after 48 hrs by sulforhodamine B assay. The following applies: A549, 48 h. The method in brief:
as §1

The subject of the next experiment is HCT-15. As to the kind of experiment: Cytotoxicity against human HCT15 cells after 48 hrs by sulforhodamine B assay. The following applies: HCT-15, 48 h. The method in brief:
as §1

Experiment [2] concerns A549. The experiment can be described thus: Induction of microtubule disruption in human A549 cells at IC50 after 48 hrs by immunocytochemical analysis.
In experiment [3] the test system is A549. As to the kind of experiment: Induction of actin disruption in human A549 cells at IC50 after 48 hrs by immunocytochemical analysis.
Experiment [4] deals with A549. As to the kind of experiment: Induction of nucleus disruption in human A549 cells at IC50 after 48 hrs by immunocytochemical analysis.

Turning to `COc1cc(CC(=O)OC[C@H](Cc2ccc(O)c(OC)c2)[C@H](CO)Cc2ccc(O)c(OC)c2)ccc1O` (racemic), the negative-log IC50 (pIC50) in the experiment on SK-MEL-2 was under 4.12; with B16-F10, 4.14; with SK-OV-3 it was under 4.12; with A549 [1] it was 4.19; in the experiment on HCT-15, 4.28.
In the case of `COc1cc(CC(=O)OC[C@H](Cc2ccc(O)c(OC)c2)[C@H](COC(=O)Cc2ccc(O)c(OC)c2)Cc2ccc(O)c(OC)c2)ccc1O` (racemic), the result in the experiment with A549 [2] and with A549 [3] was Active. The pIC50 in the experiment with SK-MEL-2 is 4.85; in the experiment on B16-F10, 4.88; in the experiment on SK-OV-3 it was 4.51; with A549 [1], 4.76; with HCT-15, 4.80. The outcome in the experiment with A549 [4] was inactive.
`COc1cc(CCC(=O)OC[C@H](Cc2ccc(O)c(OC)c2)[C@H](CO)Cc2ccc(O)c(OC)c2)ccc1O` (racemic): the negative logarithm of the IC50 (pIC50) with SK-MEL-2 is 4.19; in the experiment with B16-F10, 4.16; in the experiment on SK-OV-3, under 4.13; in the experiment with A549 [1], 4.18; in the experiment with HCT-15, 4.30.
With `COc1cc(CCC(=O)OC[C@H](Cc2ccc(O)c(OC)c2)[C@H](COC(=O)CCc2ccc(O)c(OC)c2)Cc2ccc(O)c(OC)c2)ccc1O` (racemic), the outcome in the experiment with A549 [2] and in the experiment on A549 [3] was Active. The pIC50 in the experiment with SK-MEL-2 was 4.99; with B16-F10 it was 4.89; in the experiment on SK-OV-3, 4.44; in the experiment on A549 [1], 4.92; in the experiment on HCT-15 it was 5.00. For the same molecule, in the experiment on A549 [4], the outcome was inactive.
In the case of `COc1cc(/C=C/C(=O)OC[C@H](Cc2ccc(O)c(OC)c2)[C@H](COC(=O)/C=C/c2ccc(O)c(OC)c2)Cc2ccc(O)c(OC)c2)ccc1O` (racemic), the outcome with A549 [2] and in the experiment with A549 [3] was Active. Besides, the pIC50 was 5.08 in the experiment on SK-MEL-2; 5.01 with B16-F10; 4.66 in the experiment with SK-OV-3; 5.15 in the experiment with A549 [1]; 5.08 with HCT-15. Moreover, the outcome in the experiment on A549 [4] was inactive.
Regarding `COc1cc(C[C@@H](CO)[C@H](CO)Cc2ccc(O)c(OC)c2)ccc1O` (racemic) [(+)-SECOISOLARICIRESINOL], the pIC50 in the experiment on SK-MEL-2, in the experiment on B16-F10, in the experiment with SK-OV-3, with A549 [1] and in the experiment with HCT-15 was under 3.96 throughout.
Turning to `COc1cc(/C=C/C(=O)OC[C@H](Cc2ccc(O)c(OC)c2)[C@H](CO)Cc2ccc(O)c(OC)c2)ccc1O` (racemic) [HANULTARIN], the outcome in the experiment on A549 [2] and with A549 [3] was Active. The pIC50 with SK-MEL-2 is 4.76; in the experiment on B16-F10 it was 4.67; in the experiment with SK-OV-3, 4.19; in the experiment with A549 [1] it was 4.53; in the experiment with HCT-15, 4.53. In addition, the outcome in the experiment with A549 [4] was inactive.
